Key:
Type in all cases: functional
Escherichia coli = test: Antibacterial activity against Escherichia coli ATCC 25922 assessed as growth inhibition by broth microdilution method
Summary of the method: (§1)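 MIC by broth microdilution following CLSI guidelines; inoculum made by direct colony suspension, 5 × 10^5 CFU/mL after the final dilution. Compounds were added from a 10 mg/mL DMSO stock, tested up to 64 μg/mL, giving 0.64% final DMSO at the top concentration. Growth was read as OD600 in a microtiter plate reader.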

Bacillus subtilis = test: Antibacterial activity against Bacillus subtilis 168 trpC2 assessed as growth inhibition by broth microdilution method; settings: subsp. subtilis str. 168; summary of the method: as §1
Staphylococcus aureus [1] = test: Antibacterial activity against multidrug and methicillin-resistant Staphylococcus aureus 25697 assessed as growth inhibition by broth microdilution method
Summary of the method: (§2)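 MIC by broth microdilution following CLSI guidelines. Inoculum made by direct colony suspension, giving 5 × 10^5 CFU/mL after the last dilution step. Compounds dosed from 10 mg/mL DMSO stocks up to 64 μg/mL top concentration, where final DMSO was 0.64%. Growth read as OD600 in a microtiter plate reader.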

Streptococcus pneumoniae = test: Antibacterial activity against Streptococcus pneumoniae ATCC 49619 assessed as growth inhibition by broth microdilution method; summary of the method: as §1
Staphylococcus aureus [2] = test: Antibacterial activity against Staphylococcus aureus ATCC 29213 assessed as growth inhibition by broth microdilution method; summary of the method: as §1
Enterococcus faecalis = test: Antibacterial activity against multidrug and vancomycin-resistant Enterococcus faecalis UW 2689 assessed as growth inhibition by broth microdilution method; summary of the method: as §2
Pseudomonas aeruginosa = test: Antibacterial activity against multidrug-resistant Pseudomonas aeruginosa B 63230 assessed as growth inhibition by broth microdilution method; summary of the method: as §2

Row | SMILES | MIC (Escherichia coli) | MIC (Bacillus subtilis) | MIC (Staphylococcus aureus [1]) | MIC (Streptococcus pneumoniae) | MIC (Staphylococcus aureus [2]) | MIC (Enterococcus faecalis) | MIC (Pseudomonas aeruginosa)
1 | C=C1NC(=O)C(C)C(CCC(C)C(=O)/C=C/C(C)=C/CCC(C)CCCCCC)OC(=O)C(CCC(N)=O)NC(=O)C(C)CNC1=O (stereo not drawn) | > 64 µg/mL | > 64 µg/mL | > 64 µg/mL | > 64 µg/mL | > 64 µg/mL | > 64 µg/mL | > 64 µg/mL
2 | CC(=O)C[C@@H](O)Cc1cc2cc(O)cc(O)c2c(=O)o1 | > 64 µg/mL | > 64 µg/mL | > 64 µg/mL | > 64 µg/mL | > 64 µg/mL | > 64 µg/mL | > 64 µg/mL
3 | C[C@@H](O)C[C@@H](O)Cc1cc2cc(O)cc(O)c2c(=O)o1 | > 64 µg/mL | > 64 µg/mL | > 64 µg/mL | > 64 µg/mL | > 64 µg/mL | > 64 µg/mL | > 64 µg/mL
4 | Cc1cc(=O)cc(Cc2cc(O)cc(O)c2)o1 | > 64 µg/mL | > 64 µg/mL | > 64 µg/mL | > 64 µg/mL | > 64 µg/mL | > 64 µg/mL | > 64 µg/mL
5 | COC(=O)c1oc(=O)c2c(O)c3c(=O)cc(C)oc3cc2c1O | > 64 µg/mL | 8 µg/mL | 2 µg/mL | 4 µg/mL | 2 µg/mL | 8 µg/mL | > 64 µg/mL
6 | O=C(O)CNc1ccccc1C(=O)O | > 64 µg/mL | > 64 µg/mL | > 64 µg/mL | > 64 µg/mL | > 64 µg/mL | > 64 µg/mL | > 64 µg/mL
7 | O=C(O)c1cn(C2CC2)c2cc(N3CCNCC3)c(F)cc2c1=O [CIPROFLOXACIN] |  | 0.16 µg/mL | 8 µg/mL | 0.25 µg/mL | 0.0625 µg/mL | 16 µg/mL | 16 µg/mL
8 | CC[C@H](C)[C@H]1C(=O)O[C@H](C(C)C)C(=O)N(C)[C@@H](C(C)C)C(=O)O[C@H](C(C)C)C(=O)N(C)[C@@H](C(C)C)C(=O)O[C@H](C(C)C)C(=O)N1C [ENNIATIN B1] | > 64 µg/mL | 16 µg/mL | 8 µg/mL | 4 µg/mL | 8 µg/mL | 8 µg/mL | > 64 µg/mL
9 | CC(C)[C@H]1C(=O)O[C@H](C(C)C)C(=O)N(C)[C@@H](C(C)C)C(=O)O[C@H](C(C)C)C(=O)N(C)[C@@H](C(C)C)C(=O)O[C@H](C(C)C)C(=O)N1C [ENNIATIN B] | > 64 µg/mL | > 64 µg/mL | > 64 µg/mL | 16 µg/mL | > 64 µg/mL | > 64 µg/mL | > 64 µg/mL
10 | CN(C)[C@@H]1C(O)=C(C(N)=O)C(=O)[C@@]2(O)C(O)=C3C(=O)c4c(O)cccc4[C@@](C)(O)[C@H]3C[C@@H]12 [TETRACYCLINE] | 0.5 µg/mL | 4 µg/mL | 32 µg/mL | 0.0625 µg/mL | 0.25 µg/mL | 64 µg/mL | 32 µg/mL
11 | CN[C@H](CC(C)C)C(=O)N[C@H]1C(=O)N[C@@H](CC(N)=O)C(=O)N[C@H]2C(=O)N[C@H]3C(=O)N[C@H](C(=O)N[C@H](C(=O)O)c4cc(O)cc(O)c4-c4cc3ccc4O)[C@H](O)c3ccc(c(Cl)c3)Oc3cc2cc(c3O[C@@H]2O[C@H](CO)[C@@H](O)[C@H](O)[C@H]2O[C@H]2C[C@](C)(N)[C@H](O)[C@H](C)O2)Oc2ccc(cc2Cl)[C@H]1O [VANCOMYCIN] | > 64 µg/mL | 0.125 µg/mL |  | 0.125 µg/mL |  |  | > 64 µg/mL
